In the library only some 3.7% were active in any assay of this set; here they are far more common.
KCNQ1 inh – inhibitors of human KCNQ1 channel, primary screen, cell-based, thallium flux, high-throughput; 310,000 compounds, 1.3% hits; AID 2642, 2010; Potassium voltage-gated channel subfamily KQT member 1 (Homo sapiens), P51787; CHO-K1 KCNQ1, FluxOR thallium flux fluorescence; stronger effect = higher value; B-score at 10 µM;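 active = compounds whose thallium flux B-score, printed positive for inhibition, exceeds three library SD while starting fluorescence stays within three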;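 also: channel opened by potassium depolarization with thallium stimulus after 20 min compound exposure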
KCNQ1 pot – potentiators or activators of KCNQ1 channel, primary screen, cell-based, thallium flux, high-throughput | B-score at 10 µM | CHO-K1 KCNQ1, thallium flux FluxOR fluorescence; stronger effect = higher value | Potassium voltage-gated channel subfamily KQT member 1 (Homo sapiens), P51787 | 310,000 compounds, 0.35% hits;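 active = fluorescence ratio B-score, a plate-corrected score, at least three library SD, with initial intensity B-score within 5 SD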
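Material: CHO-K1 cells stably expressing KCNQ1. Medium: assay buffer for compound exposure, DMSO matched across wells. Reagent: K+/Tl+ depolarizing stimulus. Compound dosing: single-concentration screen. Times: 37 °C overnight plating, 90-min dark dye load, 20-min compound pretreatment. Technique: FluxOR Tl+ flux fluorescence.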
Kir21 inh – inhibitors of mouse Kir2.1 inward-rectifier potassium channel | Inward rectifier potassium channel 2 (Mus musculus), P35561 | B-score at 10 µM | 310,000 compounds, 0.85% hits | HEK293-Kir2.1, FluxOR thallium flux fluorescence; stronger effect = lower value;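 active = fluorescence ratio B-score at or below minus 3 SD of library scores, with starting-brightness B-score within 2 SD, cut at about -4.2 in these data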;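 also: channel flux triggered by added potassium and thallium sulfate stimulus; B-score of peak minus minimum fluorescence over baseline after thallium stimulus; more negative B-score means stronger Kir2.1 block with less thallium influx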
KCNK3 block – human KCNK3 channel inhibitors, primary screen, CHO cells, FluxOR thallium flux, B-score. 340,000 compounds, 0.84% hits. AID 602410, 2012. Potassium channel subfamily K member 3 (Homo sapiens), O14649. FluxOR fluorescence; stronger effect = lower value. B-score at 10 µM;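 active = B-score under library mean minus 4 SD, starting fluorescence ratio at most library mean plus 5 SD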;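 also: more negative B-score means stronger inhibition of thallium flux through KCNK3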
Target sequence (O14649 whole entry, looked up): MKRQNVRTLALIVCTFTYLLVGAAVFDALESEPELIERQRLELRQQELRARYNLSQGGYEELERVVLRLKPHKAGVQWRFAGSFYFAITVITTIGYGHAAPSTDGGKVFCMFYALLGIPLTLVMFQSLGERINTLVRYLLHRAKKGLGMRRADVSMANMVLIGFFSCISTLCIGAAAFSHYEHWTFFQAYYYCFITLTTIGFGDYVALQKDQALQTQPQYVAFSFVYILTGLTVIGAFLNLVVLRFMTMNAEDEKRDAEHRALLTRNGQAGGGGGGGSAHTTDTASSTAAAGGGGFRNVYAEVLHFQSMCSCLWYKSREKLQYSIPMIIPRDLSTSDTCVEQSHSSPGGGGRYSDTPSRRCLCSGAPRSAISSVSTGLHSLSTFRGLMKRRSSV
hERG rescue – hERG rescue from dofetilide block, primary screen, cell-based, CHO-hERG, FluxOR thallium flux, dofetilide IC70. Voltage-gated inwardly rectifying potassium channel KCNH2 (Homo sapiens), Q12809. dofetilide IC70 present. activation (rescue from dofetilide block), less the hit threshold, % at 10 µM. 310,000 compounds, 0.51% hits. AID 1511, 2009;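 active = activation above the mean of controls blocked by dofetilide plus 5 SD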;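 also: thallium influx through hERG after potassium depolarization seen as dye fluorescence rise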
KCNK9 inh – KCNK9 potassium channel inhibitors, primary screen, HEK293 cells, thallium flux; B-score at 10 µM; Potassium channel subfamily K member 9 (Homo sapiens), Q9NPC2; FluxOR thallium flux fluorescence; stronger effect = lower value; 310,000 compounds, 1.2% hits;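 active = ratio B-score over 3 SD below the library mean, with starting fluorescence within 5 SD of its mean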;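 also: negative B-score means less thallium flux so channel inhibition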
* = called active by the depositor; i = inactive; · = no result given.

SMILES | KCNQ1 inh | KCNQ1 pot | Kir21 inh | KCNK3 block | hERG rescue | KCNK9 inh
N#Cc1c(NC(=O)CSc2n[nH]c(N)n2)oc(-c2ccccc2)c1-c1ccccc1 | i | i | -0.85 | i | -4.8 | i
Cc1ccc(N(CC2CO2)S(=O)(=O)c2ccc([N+](=O)[O-])cc2)cc1 (configuration not stated) | i | i | -4.32* | i | -1.5 | i
c1csc(C(c2nnnn2C2CCCCC2)N2CCCC3(CCCCC3)C2)c1 (configuration not stated) | i | i | 0.16 | i | -12.8 | i
CC(=O)C[C@H]1c2ccccc2S(=O)(=O)N1C1CCCC1 | i | i | -4.75* | i | 3.0 | i
O=C(COc1ccccc1Cl)N(Cc1cccs1)C1CCS(=O)(=O)C1 (configuration not stated) | i | i | -1.46 | i | -5.4 | i
O=C(Nc1ccc(Nc2ccccc2)cc1)c1ccc(Br)o1 | i | i | 1.04 | i | -18.1 | -7.72*
Brc1ccc(OCc2ccccc2)c(CNCc2ccncc2)c1 | i | i | -5.28* | i | -30.6 | i
CCOC(=O)C1=C(C)N(c2ccc(OC)cc2)C(=O)/C1=C\c1ccc(O)c(OCC)c1 | 6* | i | -0.38 | i | -13.6 | i
CCN1C(=O)c2cccc3c(NC(=O)c4ccc5c(c4)OCCO5)ccc1c23 | i | i | 1.19 | -10.3* | -7.3 | i
Cc1ccc(N2CCC(N3CCN(C)C(CCO)C3)CC2)cc1 (configuration not stated) | i | i | -0.48 | i | -3.3 | i
Cn1c(N2CCN(C(=O)Nc3ccc(F)cc3)CC2)nc2ccccc21 | i | i | 0.73 | i | -0.8 | i
O=C(N/N=C/c1ccccn1)c1cccc(NC(=O)c2ccccc2Cl)c1 | i | i | 0.74 | i | -3.8 | i
CCN1CCN(CCCNC(=O)c2ccc(/C=C3/Sc4ccccc4N(Cc4ccccc4F)C3=O)cc2)CC1 | 7* | i | 1.18 | i | -33.6 | -6.74*
Cn1nc(-c2ccccc2)c(CSc2ccccc2Cl)c1Cl | i | i | -0.04 | i | -3.8 | -7.61*
COc1ccc(CCNCC(O)c2ccccc2)cc1 (configuration not stated) | i | i | -4.89* | i | -11.9 | i
Cc1c(C(=O)N2CCc3ccccc3C2)oc2ccc(S(=O)(=O)N3CCCCCC3)cc12 | i | i | 0.45 | i | -18.1 | -6.76*
CN(C)c1ccc(/C=C/c2nnnn2-c2ccccc2)cc1 | i | i | -0.15 | i | -13.5 | i
Cn1c(Oc2ccc(F)cc2)c(C=O)c2ccccc21 | i | i | -2.52 | i | -4.5 | i
O=C(/C=C/c1ccc(N2CCC(c3ccccc3)=N2)cc1)c1ccccc1 | i | i | -10.3 | · | -16.2 | i
CCOc1ccc(C(=O)N2CCc3cc(OC)c(OC)cc3C2)cc1OCC | i | i | -0.01 | i | -16.2 | i
Cc1cc2oc(C(=O)N(Cc3ccccc3)C3CCS(=O)(=O)C3)cc(=O)c2cc1Cl (configuration not stated) | i | i | 2.02 | i | -13.1 | i
CCCCn1nc(NC(=O)COC)c2cc3ccc(C)cc3nc21 | i | i | 1.63 | i | 9.0* | i
CN(C)c1ccc(C(=O)Nc2nc3c(s2)CCCC3)cc1 | i | i | -3.29 | i | -18.0 | i
CCN(CC)CCN1C(=O)C2C(C(=O)Nc3ccc(C(C)C)cc3)C3C=CC2(O3)C1C(=O)NC1CCCCC1 (configuration not stated) | i | i | -0.88 | i | -7.2 | i
CC(C)Oc1cc(N)c(Cl)cc1Cl | i | i | 0.92 | i | -2.5 | i
SMILES | KCNQ1 inh | KCNQ1 pot | Kir21 inh | KCNK3 block | hERG rescue | KCNK9 inh
CCc1ccccc1NC(=O)NNC(=O)CCc1ccc(OC)cc1 | i | i | -0.86 | i | -10.0 | i
CCN(CC)CC(O)COCCC12CC3CC(CC(C3)C1)C2 (configuration not stated) | i | i | 0.39 | i | 4.3 | i
S=C1NCCc2ccc(Cl)cc2C1c1ccccc1 (configuration not stated) | · | · | · | -10* | · | ·
COCCNC(=O)C(NC(=O)C1CCCCC1)C(C)C (configuration not stated) | i | i | 0.18 | i | -8.4 | i
CCCN(CCC)CCOc1cc(C)ccc1C(C)C | i | i | 0.22 | i | -5.9 | i
COc1ccc(S(=O)(=O)NCCSc2ccc(C)cc2)cc1OC | i | i | -5.25* | i | -4.7 | i
CN(c1ccccc1)S(=O)(=O)c1cccc(C(=O)OCC(=O)NCc2ccccc2)c1 | · | · | · | i | · | ·
C=CCn1c(SCc2cccc3ccccc23)nnc1-c1cccnc1 | i | i | -6.44* | i | -15.4 | i
O=C(CN1C(=O)c2cccc([N+](=O)[O-])c2C1=O)N1CCN(S(=O)(=O)c2ccccc2)CC1 | · | · | · | i | · | ·
O=C1Nc2cc(C(=O)NCCCN3CCOCC3)ccc2S/C1=C/c1cccc(Cl)c1 | i | i | 1.41 | i | -20.9 | i
COc1ccc(-c2csc3ncnc(N4CCN(S(=O)(=O)c5cccc(C(F)(F)F)c5)CC4)c23)cc1 | i | i | 1.6 | i | -11.6 | -7.11*
c1ccc(C(c2ccccc2)N2CCN(c3nc4ccccc4n4cnnc34)CC2)cc1 | 6* | i | 1.52 | · | -7.5 | i
Cc1onc(-c2c(Cl)cccc2Cl)c1C(=O)n1nnc2ccccc21 | i | i | -0.22 | · | 4.8* | i
COc1ccc(Cl)cc1S(=O)(=O)N1CCC(C(=O)NCc2ccco2)CC1 | i | i | -1.59 | i | -10.3 | i
CCOC(=O)CC(=O)CSc1ncnc2c1nnn2-c1ccc(OC)cc1 | i | i | 0.69 | i | 7.0* | i
CC(C)N1C(=S)SC(C)(C)C1n1oc(=O)n(-c2cccc(Cl)c2)c1=O (configuration not stated) | i | i | 0.54 | i | -2.0 | i
CCn1c(C)nc2cc(C(=O)NNC(=O)c3ccc(C)cc3)ccc21 | · | · | · | i | · | ·
CSc1cccc(CN2CCC(Oc3cccc(C(=O)N4CCCC4)c3)CC2)c1 | i | i | -4.76* | i | -11.9 | i
C/C(=N\N=C(N)N)c1ccc(Cl)c(Cl)c1 | i | i | -5.27* | i | -21.4 | i
C=CCn1c(SCc2ccc(C#N)cc2)nnc1-c1cccc(Cl)c1 | i | i | -10.8* | i | -16.0 | i
CCN1CCN(c2ccc(S(=O)(=O)N3CCCCC3)cc2NC(=O)C(C)Oc2ccc(F)cc2)CC1 (configuration not stated) | i | i | -5.19* | i | -5.1 | i
